Data as given in ChEMBL document CHEMBL4689842, “EUbOPEN Chemogenomics Library wave 1” (2021).
Values joined by “and” are separate entries in the source; they are usually repeats but may differ in a detail not shown here. Identical values can stand only once.

Test system: HEK-293T
Experiment: Multiplex assay against HEK293T;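 as to Population Tubulin-Different-Phenotype (%): share of the cells with healthy nuclei that show this phenotype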
Type: toxicity, cell-based
Details: human
Method in brief: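 Imaging took place on a CQ1 microscope at 37°C and 5% CO2 once compound had been added to live cells stained at seeding with Hoechst33342, BioTracker Green Microtubule Cytoskeleton Dye, MitoTracker Red and Annexin V Alexa Fluor 680. CellPathfinder machine-learning gating classed cells as Hoechst high-intensity objects or normal cells, classed normal cells as having healthy, pyknosed or fragmented nuclei, and classed pyknosed cells as mitotic or apoptotic. Tubulin, mitochondrial-mass and membrane-permeability phenotypes are per cents of the healthy-nucleus cells.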

[1] = 12 h, 1 µM, compound concentration 1 uM, replicate 1
[2] = 12 h, 1 µM, compound concentration 1 uM, replicate 2
[3] = 12 h, 10 µM, compound concentration 10 uM, replicate 1
[4] = 12 h, 10 µM, compound concentration 10 uM, replicate 2
[5] = 24 h, 1 µM, compound concentration 1 uM, replicate 1
[6] = 24 h, 1 µM, compound concentration 1 uM, replicate 2
[7] = 24 h, 10 µM, compound concentration 10 uM, replicate 1
[8] = 24 h, 10 µM, compound concentration 10 uM, replicate 2

`CNC(=O)c1ccc(Nc2ncc(C(F)(F)F)c(NCc3nccnc3N(C)S(C)(=O)=O)n2)cc1` [DEFACTINIB] was tested, and the “Population Apoptotic (%)” value [1] was 27%, the “Population Fragmented Nuclei (%)” value [1] was 14% and 16% and the “Population Healthy Nuclei (%)” value [1] was 72% and 59%. The “Population Hoechst High Intensity Objects (%)” value [1] was 11% and 18%, the “Population Membrane Permeable-Phenotype (%)” value [1] was 4% and 6% and the “Population Mitochondria Different-Phenotype (%)” value [1] was 6% and 8%. The “Population Mitotic Cells (%)” value [1] was 72% and 74%, the “Population Normal (%)” value [1] was 88% and 81% and the “Population Pyknosed Nuclei (%)” value [1] was 13% and 24%. The “Total Cell Count” value [1] was 689 and 588, the “Population Apoptotic (%)” value [2] was 25% and 12% and the “Population Fragmented Nuclei (%)” value [2] was 9% and 3%. For the same molecule, the “Population Healthy Nuclei (%)” value [2] was 84% and 92%, the “Population Hoechst High Intensity Objects (%)” value [2] was 3% and the “Population Membrane Permeable-Phenotype (%)” value [2] was 2% and 3%. The “Population Mitochondria Different-Phenotype (%)” value [2] was 10% and 19%, the “Population Mitotic Cells (%)” value [2] was 75% and 87% and the “Population Normal (%)” value [2] was 96%. The “Population Pyknosed Nuclei (%)” value [2] was 6% and 3%, the “Total Cell Count” value [2] was 1140 and 1057 and the “Population Apoptotic (%)” value [3] was 27%. The “Population Fragmented Nuclei (%)” value [3] was 17% and 16%, the “Population Healthy Nuclei (%)” value [3] was 62% and 66% and the “Population Hoechst High Intensity Objects (%)” value [3] was 11% and 13%. For the same molecule, the “Population Membrane Permeable-Phenotype (%)” value [3] was 7% and 4%, the “Population Mitochondria Different-Phenotype (%)” value [3] was 12% and 5% and the “Population Mitotic Cells (%)” value [3] was 72%. The “Population Normal (%)” value [3] was 88% and 86%, the “Population Pyknosed Nuclei (%)” value [3] was 20% and 17% and the “Total Cell Count” value [3] was 704 and 581. For the same molecule, the “Population Fragmented Nuclei (%)” value [4] was 3% and 7%, the “Population Healthy Nuclei (%)” value [4] was 90% and 87% and the “Population Hoechst High Intensity Objects (%)” value [4] was 5% and 2%. The “Population Membrane Permeable-Phenotype (%)” value [4] was 6% and 1%, the “Population Mitochondria Different-Phenotype (%)” value [4] was 21% and 10% and the “Population Mitotic Cells (%)” value [4] was 78% and 96%. The “Population Normal (%)” value [4] was 94% and 97%, the “Population Pyknosed Nuclei (%)” value [4] was 6% and 4% and the “Total Cell Count” value [4] was 770 and 1490. For the same molecule, the “Population Apoptotic (%)” value [5] was 23% and 19%, the “Population Fragmented Nuclei (%)” value [5] was 15% and 17% and the “Population Healthy Nuclei (%)” value [5] was 77% and 62%. For the same molecule, the “Population Hoechst High Intensity Objects (%)” value [5] was 6% and 14%, the “Population Membrane Permeable-Phenotype (%)” value [5] was 6% and the “Population Mitochondria Different-Phenotype (%)” value [5] was 4% and 12%. The “Population Mitotic Cells (%)” value [5] was 76% and 80%, the “Population Normal (%)” value [5] was 93% and 85% and the “Population Pyknosed Nuclei (%)” value [5] was 7% and 19%. For the same molecule, the “Population Tubulin-Different-Phenotype (%)” value [5] was 10% and 26%, the “Total Cell Count” value [5] was 751 and 618 and the “Population Apoptotic (%)” value [6] was 14% and 11%. For the same molecule, the “Population Healthy Nuclei (%)” value [6] was 74% and 91%, the “Population Hoechst High Intensity Objects (%)” value [6] was 3% and 5% and the “Population Membrane Permeable-Phenotype (%)” value [6] was 3%. For the same molecule, the “Population Mitotic Cells (%)” value [6] was 85% and 88%, the “Population Normal (%)” value [6] was 96% and 94% and the “Population Pyknosed Nuclei (%)” value [6] was 3% and 2%. For the same molecule, the “Total Cell Count” value [6] was 1868 and 1334, the “Population Apoptotic (%)” value [7] was 33% and 18% and the “Population Fragmented Nuclei (%)” value [7] was 16% and 15%. For the same molecule, the “Population Healthy Nuclei (%)” value [7] was 66% and 78%, the “Population Hoechst High Intensity Objects (%)” value [7] was 11% and 7% and the “Population Membrane Permeable-Phenotype (%)” value [7] was 6% and 4%. The “Population Mitotic Cells (%)” value [7] was 66% and 81%, the “Population Normal (%)” value [7] was 88% and 92% and the “Population Tubulin-Different-Phenotype (%)” value [7] was 24% and 11%. The “Total Cell Count” value [7] was 732 and 672, the “Population Healthy Nuclei (%)” value [8] was 90% and 75% and the “Population Hoechst High Intensity Objects (%)” value [8] was 3%. The “Population Membrane Permeable-Phenotype (%)” value [8] was 8% and 3%, the “Population Mitotic Cells (%)” value [8] was 71% and 92% and the “Population Normal (%)” value [8] was 96%. For the same molecule, the “Population Pyknosed Nuclei (%)” value [8] was 4% and 2% and the “Total Cell Count” value [8] was 961 and 2290.
